Assays:
[1] = Growth inhibition of BHK15 cells after 36 hrs by XTT assay; format: cell-based, Mesocricetus auratus; details: hamster
Outline: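 Uninfected confluent BHK-15 cells (MEM, 10% FBS) overlaid with serial compound dilutions from DMSO stocks, ~36 h at 37 °C, 5% CO2. Medium replaced, XTT substrate added, 2 h at 37 °C, then OD450 read. GI50 calculated relative to cells given 1% DMSO.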

Yellow fever virus [2] = test: Antiviral activity against Yellow fever virus 17D expressing IRES-luciferase gene infected in BHK cells assessed as inhibition of viral production at 50 uM after 36 hrs by luciferase reporter assay; format: functional, cell-based
Yellow fever virus [3] = test: Antiviral activity against Yellow fever virus 17D expressing IRES-luciferase gene infected in BHK cells assessed as inhibition of viral production after 36 hrs by luciferase reporter assay relative to control; format: functional
Outline: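 Controls: uninfected, infected, and DMSO-treated infected cells. After ~36 h at 37 °C, 5% CO2, cells lysed and firefly luciferase luminescence read. IC50 from nonlinear regression versus DMSO-treated infected cells.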

[4] = Half life in rat plasma; format: ADME
Outline: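 Reconstituted lyophilized rat plasma warmed 15 min at 37 °C, diluted with 0.01 M saline to 80% plasma, then warmed 5 min more. Compound in DMSO added; mixture kept at 37 °C. Timed aliquots quenched in methanol and centrifuged; supernatants analysed by C18 HPLC (85:15 methanol/water, room temperature). Half-life from regression of concentration versus time.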

[5] = Therapeutic index, ratio of GI50 for BHK15 cells to EC50 for Yellow fever virus 17D; format: cell-based; details: hamster, read-out: TI

Row | Structure (SMILES) | GI50 at 36 h [1] | EC50 (Yellow fever virus [2]) | inhibition (INH) (Yellow fever virus [3]) | half-life [4] | selectivity ratio [5]
1 | COC(=O)c1sc(-c2ccc(Cl)cc2)nc1C=O | 36.4 µM | 42.8 µM | 99.9% | – | –
2 | CONC(=O)c1sc(-c2ccc(Cl)cc2)nc1C(Br)Br | 81.4 µM | 1.7 µM | 93.6% | – | –
3 | NC(=O)c1sc(-c2ccc(Cl)cc2)nc1C(Br)Br | 99.7 µM | 1.7 µM | 99.8% | – | –
4 | CN(C)C(=O)c1sc(-c2ccc(Cl)cc2)nc1C(Br)Br | 163 µM | 20 µM | 93.2% | – | –
5 | CNC(=O)c1sc(-c2ccc(Cl)cc2)nc1C(Br)Br | 74.6 µM | 1.8 µM | 99.7% | – | –
6 | CCN(CC)C(=O)c1sc(-c2ccc(Cl)cc2)nc1C(Br)Br | 63.5 µM | 13.7 µM | 99.8% | – | –
7 | C=CCNC(=O)c1sc(-c2ccc(Cl)cc2)nc1C(Br)Br | 40.8 µM | 1.6 µM | 99.9% | – | –
8 | CCNC(=O)c1sc(-c2ccc(Cl)cc2)nc1C(Br)Br | 33.3 µM | 2.7 µM | 99.9% | – | –
9 | C#CCNC(=O)c1sc(-c2ccc(Cl)cc2)nc1C(Br)Br | 23.9 µM | 1.7 µM | 99.7% | – | –
10 | CCOC(=O)c1sc(-c2ccc(Cl)cc2)nc1C(Br)Br | 94.6 µM | 8.7 µM | 98.1% | – | –
11 | CC(C)OC(=O)c1sc(-c2ccc(Cl)cc2)nc1C(Br)Br | 372 µM | 19.9 µM | 84.4% | – | –
12 | CCSC(=O)c1sc(-c2ccc(Cl)cc2)nc1C(Br)Br | 81.4 µM | 1.6 µM | 99.7% | – | –
13 | CSC(=O)c1sc(-c2ccc(Cl)cc2)nc1C(Br)Br | 369 µM | 1.4 µM | 99.6% | 24.7 h | 256
14 | CC(=O)c1sc(-c2ccc(Cl)cc2)nc1C(Br)Br | 83.5 µM | 1.3 µM | 99.9% | – | –
15 | CN(C)/C=C/C(=O)c1sc(-c2ccc(Cl)cc2)nc1C(Br)Br | 38.2 µM | 11.4 µM | 99.8% | – | –
16 | O=C(NCCO)c1sc(-c2ccc(Cl)cc2)nc1C(Br)Br | 40.8 µM | 2.9 µM | 99.8% | – | –
17 | O=C(NC[C@@H](O)CO)c1sc(-c2ccc(Cl)cc2)nc1C(Br)Br | 158 µM | 1.1 µM | 99.9% | – | –
18 | CCc1nc(-c2ccc(Cl)cc2)sc1C(=O)OC | – | – | -56.7% | – | –

Row | Structure (SMILES) | GI50 at 36 h [1] | EC50 (Yellow fever virus [2]) | inhibition (INH) (Yellow fever virus [3]) | half-life [4] | selectivity ratio [5]
19 | COC(=O)c1sc(-c2ccc(Cl)cc2)nc1C(C)C | 49.6 µM | 58.7 µM | 14.7% | – | –
20 | COC(=O)c1sc(-c2ccc(Cl)cc2)nc1C(C)(C)C | – | – | 20.9% | – | –
21 | CCOC(=O)c1sc(-c2ccc(Cl)cc2)nc1-c1ccco1 | 465 µM | 311 µM | 50.3% | – | –
22 | COCc1nc(-c2ccc(Cl)cc2)sc1C(=O)OC | 388 µM | 158 µM | 38.1% | – | –
23 | CNC(=O)c1sc(-c2ccc(Cl)cc2)nc1COC | 50.8 µM | 2.9 µM | 99.7% | – | –
24 | CNC(=O)c1sc(-c2ccc(Cl)cc2)nc1C=O | – | – | 37.5% | – | –
25 | COC(=O)c1sc(-c2ccc(Cl)cc2)nc1C#N | – | – | 7.8% | – | –
26 | COC(=O)c1sc(-c2ccc(Cl)cc2)nc1C(Cl)Cl | 34.1 µM | 52.8 µM | 99.9% | – | –
27 | COC(=O)c1sc(-c2ccc(Cl)cc2)nc1CBr | 74.6 µM | 1.6 µM | 99.9% | – | –
28 | COC(=O)c1sc(-c2ccc(Cl)cc2)nc1CS(C)(=O)=O | – | – | -74.7% | – | –
29 | COC(=O)c1nc(-c2ccc(Cl)cc2)sc1C(=O)OC | – | – | 30.1% | – | –
30 | COCc1nc(-c2ccc(Cl)cc2)sc1C(=O)N(C)C | – | – | 11.3% | – | –
31 | CN(C)C(=O)c1sc(-c2ccc(Cl)cc2)nc1C=O | – | – | 5.5% | – | –
32 | COC(=O)c1nc(-c2ccc(Cl)cc2)sc1C(=O)N(C)C | 99.7 µM | 51 µM | 74% | – | –
33 | Cc1noc(-c2sc(-c3ccc(Cl)cc3)nc2C=O)n1 | 163 µM | 26.5 µM | 99.6% | – | –
34 | COC(=O)c1nc(-c2ccc(Cl)cc2)sc1-c1nc(C)no1 | – | – | 1.5% | – | –
35 | COC(=O)c1sc(-c2ccc(Cl)cc2)nc1C(Br)Br | 222 µM | 2.8 µM | 99.6% | 1.42 h | 79
36 | O=C(N[C@@H]1OC(CO)C(O)[C@H](O)[C@H]1O)c1sc(-c2ccc(Cl)cc2)nc1C(Br)Br (single isomer, unassigned) | – | – | 43.4% | – | –
